Assay results reported in ChEMBL document CHEMBL2321751, “Optimization of chloronitrobenzamides (CNBs) as therapeutic leads for human African trypanosomiasis (HAT)” (J Med Chem, 2013).
In brackets after ≈: the same amount, converted by molar mass.

How the values were obtained:
[1] = system: Trypanosoma brucei brucei; assay: Antitrypanosomal activity against blood stream stage of Trypanosoma brucei brucei after 48 hrs by Cell Titre Glo assay; assay type: functional, organism-based
Procedure, shortened: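 Culture-adapted parasites were grown in HMI-9 with 10% heat-inactivated FBS, 10% Serum Plus and penicillin/streptomycin to 1 × 10⁶ cells/mL, then diluted to 1 × 10⁴ cells/mL. DMSO dilution series were pin-transferred and plates held 48 h at 37 °C in 5% CO2. After 30 min at room temperature, CellTiter-Glo was added and luminescence read after 8 min.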

[2] = system: Trypanosoma brucei brucei; assay: Antitrypanosomal activity against Trypanosoma brucei brucei 221 after 48 hrs by Cell Titre Glo assay; assay type: functional, organism-based; conditions: Trypanosoma brucei, 221, 48 h
Procedure, shortened: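 Bloodstream-form parasites grown in HMI-9 with 10% heat-inactivated FBS, 10% Serum Plus and penicillin/streptomycin at 37 °C, 5% CO₂, to 1 × 10⁶ cells/mL. Diluted to 1 × 10⁴ cells/mL, then dosed with a DMSO dilution series by pin transfer. Incubated 48 h at 37 °C, 5% CO₂. Viability read by CellTiter-Glo luminescence. EC₅₀ from a variable-slope sigmoidal fit. Mean of six replicates, errors as 95% CI.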

[3] = system: BJ; assay: Cytotoxicity against human BJ cells after 72 hrs by Cell Titre Glo assay; assay type: cell-based
Procedure, shortened: (§1)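 Human cells grown to 80% confluence were plated in 384-well format and received compound dilutions by pin tool. After 72 h at 37 °C in 5% CO2, viability was measured by CellTiter-Glo luminescence.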

[4] = system: HepG2; assay: Cytotoxicity against human HepG2 cells after 72 hrs by Cell Titre Glo assay; assay type: cell-based; conditions: HepG2, 72 h; procedure, shortened: as §1
[5] = Permeability of the compound at pH 3.0 by PAMPA; assay type: ADME; conditions: read-out: permeability
[6] = Kinetic solubility of the compound in PBS buffer at pH 7.4 after 18 hrs by UV spectrophotometric analysis; assay type: physicochemical; conditions: for solubility kinetic at 18 h: PBS buffer, pH 7.4, read-out: Kinetic_solubility; for Kinetic_solubility: buffer, pH 7.4, 18 h, BLD = below limit of detection
Procedure, shortened: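 Compound from a 10 mM stock was added to PBS pH 7.4 and left 18 h at room temperature. The suspension was filtered, and the filtrate was mixed 1:1 with 1-propanol. Solubility was derived from UV spectrum AUC (250–500 nm) relative to a 1-propanol/PBS reference. Run in triplicate.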

[7] = system: HEK293; assay: Cytotoxicity against HEK293 cells after 72 hrs by Cell Titre Glo assay; assay type: cell-based; conditions: Homo sapiens, HEK293, 72 h; procedure, shortened: as §1
[8] = Kinetic solubility of the compound in PBS buffer at pH 3.0 after 18 hrs by UV spectrophotometric analysis; assay type: physicochemical; conditions: read-out: Kinetic_solubility
[9] = system: Raji; assay: Cytotoxicity against human Raji cells after 72 hrs by Cell Titre Glo assay; assay type: cell-based; procedure, shortened: as §1
[10] = Permeability of the compound at pH 7.4 by PAMPA; assay type: ADME; conditions: PAMPA, read-out: permeability
Procedure, shortened: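 Compound (10 mM DMSO stock) was diluted in system solution buffer pH 7.4 and placed in the donor chamber of a PAMPA sandwich whose membrane was coated with GIT lipid. Acceptor buffer filled the acceptor chamber, and the assembly was stirred for 30 min. Donor and acceptor UV spectra (250–500 nm) were compared with a reference to give the permeability coefficient. Run in triplicate.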

[11] = system: Trypanosoma brucei gambiense; assay: Antitrypanosomal activity against Trypanosoma brucei gambiense STIB930 after 70 hrs by Alamar Blue assay; assay type: functional, organism-based; conditions: STIB930, 70 h
Procedure, shortened: (§2)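 T. b. gambiense strains were grown in HMI-9 with 15% heat-inactivated FBS and 5% human serum. 10000 trypanosomes per well were seeded into serial drug dilutions and held 70 h at 37 °C in humidified 5% CO2. Resazurin was then added for a further 4–6 h, and fluorescence was read (ex 536/em 588 nm). IC50 was taken by linear regression from sigmoidal dose-inhibition curves.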

[12] = system: Trypanosoma brucei rhodesiense; assay: Antitrypanosomal activity against bloodstream forms of wild type Trypanosoma brucei rhodesiense STIB900 after 70 hrs by Alamar Blue assay; assay type: functional, organism-based; conditions: STIB900, 70 h
Procedure, shortened: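 T. b. rhodesiense STIB 900 was cultured in MEM with Earle's salts and Baltz supplements (0.2 mM 2-mercaptoethanol, 1 mM Na-pyruvate, 0.5 mM hypoxanthine, 15% heat-inactivated horse serum). 2000 bloodstream forms per well were exposed to serial drug dilutions for 70 h at 37 °C in humidified 5% CO2. Resazurin followed for 2–4 h, read by fluorescence (ex 536/em 588 nm). IC50 came from sigmoidal curves by linear regression.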

[13] = Half life in human liver microsomes; assay type: ADME, Microsome
Procedure, shortened: (§3)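 Liver microsomes (human: pooled from 200 mixed-gender donors; mouse: female […]) were diluted in 0.1 M potassium phosphate, pH 7.4, with EDTA, then spiked from a 2 mM DMSO/acetonitrile compound stock. Reactions were started with cofactor solutions A+B and kept at 37 °C with shaking. Samples at 0, 0.5, 1, 2 and 4 h were quenched with cold methanol containing 10 μM warfarin and analysed by UPLC-MS (SIR). k = −2.303 × slope of log peak-area ratio versus time; t1/2 = 0.693/k.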

[14] = Half life in mouse liver microsomes; assay type: ADME, Microsome; procedure, shortened: as §3
[15] = system: Trypanosoma brucei gambiense; assay: Antitrypanosomal activity against Trypanosoma brucei gambiense KO48 after 70 hrs by Alamar Blue assay; assay type: functional, organism-based; conditions: KO48, 70 h; procedure, shortened: as §2
[16] = system: Trypanosoma brucei gambiense; assay: Antitrypanosomal activity against Trypanosoma brucei gambiense DAL 898R after 70 hrs by Alamar Blue assay; assay type: functional, organism-based; procedure, shortened: as §2

EC50 [1] | EC50 [2] | Papp [10] | Structure (SMILES) | EC50 [3] | EC50 [4] | EC50 [7] | EC50 [9] | further results
980 nM | – | – | COc1ccc2nc(NC(=O)c3cc([N+](=O)[O-])ccc3Cl)sc2c1 | – | – | – | – | –
– | 220 nM | 18 ×10⁻⁶ cm/s | O=C(Nc1cccc(-c2nc3ccccc3s2)c1)c1cc([N+](=O)[O-])c(N2CCOCC2)cc1Cl | > 25000 nM | > 25000 nM | > 25000 nM | > 25000 nM | Papp [5]: 106 ×10⁻⁶ cm/s; solubility kinetic at 18 h [6]: 0.37 µM (≈ 0.183 µg/mL); solubility kinetic at 18 h [8]: 0.07 µM (≈ 0.0346 µg/mL)
1200 nM | – | – | Cc1ccc(-c2csc(NC(=O)c3cc([N+](=O)[O-])ccc3Cl)n2)cc1 | – | – | – | – | –
– | 6 nM | 41 ×10⁻⁶ cm/s | Cc1ccc(-c2nc3ccccc3s2)cc1NC(=O)c1cc([N+](=O)[O-])ccc1Cl | > 14000 nM | > 14000 nM | > 14000 nM | > 14000 nM | EC50 [11]: 36 nM; EC50 [12]: 13 nM; half-life [13]: > 4 h; Kinetic_solubility [6]: BLD; half-life [14]: > 4 h
520 nM | – | – | O=C(Nc1cc(C(F)(F)F)ccc1Cl)c1cc([N+](=O)[O-])ccc1Cl | – | – | – | – | –
4900 nM | – | – | O=C(Nc1ccc2oc(-c3ccccc3F)nc2c1)c1cc([N+](=O)[O-])ccc1Cl | – | – | – | – | –
640 nM | 6000 nM | – | O=C(Nc1ccc2oc(-c3ccc(F)cc3)nc2c1)c1cc([N+](=O)[O-])ccc1Cl | – | – | – | – | EC50 [11]: 420 nM; EC50 [12]: 3800 nM; EC50 [15]: 2600 nM; EC50 [16]: 4400 nM
> 33000 nM | – | – | Cc1ccc2nc(NC(=O)c3cc([N+](=O)[O-])ccc3Cl)[nH]c2c1 | – | – | – | – | –
4200 nM | – | – | O=C(Nc1ccc2oc(-c3ccccc3Br)nc2c1)c1cc([N+](=O)[O-])ccc1Cl | – | – | – | – | –
– | 160 nM | 191 ×10⁻⁶ cm/s | O=C(Nc1cc(-c2nc3ccccc3s2)ccc1F)c1cc([N+](=O)[O-])ccc1Cl | > 25000 nM | > 25000 nM | > 25000 nM | > 25000 nM | EC50 [11]: 200 nM; EC50 [12]: 230 nM; Kinetic_solubility [6]: BLD
1100 nM | – | – | Cc1ccc2nc(NC(=O)c3cc([N+](=O)[O-])ccc3Cl)sc2c1 | – | – | – | – | –
4100 nM | – | – | O=C(Nc1ccc(-c2nc3ccccc3[nH]2)cc1)c1cc([N+](=O)[O-])ccc1Cl | – | – | – | – | –
370 nM | – | – | O=C(Nc1nc(-c2ccc(F)cc2)cs1)c1cc([N+](=O)[O-])ccc1Cl | – | – | – | – | –
290 nM | 480 nM | 45 ×10⁻⁶ cm/s | O=C(Nc1cccc(-c2nc3ccccc3o2)c1)c1cc([N+](=O)[O-])ccc1Cl | > 25000 nM | > 25000 nM | > 25000 nM | > 25000 nM | EC50 [11]: 210 nM; EC50 [12]: 370 nM; EC50 [15]: 460 nM; solubility kinetic at 18 h [6]: 0.47 µM (≈ 0.185 µg/mL); EC50 [16]: 620 nM
> 33000 nM | – | – | Cc1ccc(-c2nc3cc(Cl)ccc3o2)cc1NC(=O)c1cc([N+](=O)[O-])ccc1Cl | – | – | – | – | –
– | 190 nM | 276 ×10⁻⁶ cm/s | O=C(Nc1cccc(-c2nc3ccccc3s2)c1)c1cc([N+](=O)[O-])c(N2CCNCC2)cc1Cl | > 25000 nM | 5300 nM | 12700 nM | > 25000 nM | Papp [5]: < 1 ×10⁻⁶ cm/s; solubility kinetic at 18 h [6]: 0.72 µM (≈ 0.356 µg/mL); solubility kinetic at 18 h [8]: 0.98 µM (≈ 0.484 µg/mL)
– | 250 nM | 17 ×10⁻⁶ cm/s | O=C(Nc1ccc(F)c(-c2nc3ccccc3s2)c1)c1cc([N+](=O)[O-])ccc1Cl | > 25000 nM | > 25000 nM | > 25000 nM | > 25000 nM | EC50 [11]: 63 nM; EC50 [12]: 69 nM; solubility kinetic at 18 h [6]: 0.49 µM (≈ 0.21 µg/mL)
6100 nM | – | – | O=C(Nc1ccc2oc(-c3ccccc3)nc2c1)c1cc([N+](=O)[O-])ccc1Cl | – | – | – | – | –
– | 170 nM | 366 ×10⁻⁶ cm/s | O=C(Nc1ccc(F)c(-c2nc3ccccc3o2)c1)c1cc([N+](=O)[O-])ccc1Cl | > 25000 nM | > 25000 nM | > 25000 nM | > 25000 nM | solubility kinetic at 18 h [6]: 0.27 µM (≈ 0.111 µg/mL)
